In ChEMBL document CHEMBL5303300, “EUbOPEN Chemogenomics Library - Multiplex” (2023):
Several values for one entry are separate records, joined by “and”; a condition that tells them apart may be missing. Identical values can stand only once.

Test system: Fibroblast
Experiment: Multiplex assay against human fibroblast
Assay type: toxicity, cell-based
Conditions: number of replicates 2
Procedure, shortened: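 Compound was added to live cells that had been stained at seeding with Hoechst33342, BioTracker Green Microtubule Cytoskeleton Dye, MitoTracker Red and Annexin V Alexa Fluor 680, and imaging followed on a CQ1 microscope at 37°C and 5% CO2. CellPathfinder machine-learning gating divided cells into Hoechst high-intensity objects or normal cells, normal cells into healthy, pyknosed or fragmented nuclei, and pyknosed cells into mitotic or apoptotic. Tubulin, mitochondrial-mass and membrane-permeability phenotypes are per cents of healthy-nucleus cells.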

[1] = 12 h, 1 µM, compound concentration 1 uM
[2] = 12 h, 10 µM, compound concentration 10 uM
[3] = 24 h, 1 µM, compound concentration 1 uM
[4] = 24 h, 10 µM, compound concentration 10 uM
[5] = 48 h, 1 µM, compound concentration 1 uM
[6] = 48 h, 10 µM, compound concentration 10 uM

## CC1(C)C(=O)N([C@H]2CCc3c(O)cccc32)c2nc(Nc3cccc(CN4CCCC4)c3)ncc21
[1]
  Population Apoptotic (%): 38% and 68%
  Population Fragmented Nuclei (%): 14% and 18%
  Population Healthy Nuclei (%): 75% and 64%
  Population Hoechst High Intensity Objects (%): 0%
  Population Membrane Permeable-Phenotype (%): 5%
  Population Mitochondria Different-Phenotype (%): 0% and 4%
  Population Mitotic Cells (%): 61% and 31%
  Population Normal (%): 100%
  Population Pyknosed Nuclei (%): 9% and 17%
  Population Tubulin-Different-Phenotype (%): 22% and 16%
  Total Cell Count: 136 and 183
[2]
  Population Apoptotic (%): 77% and 80%
  Population Fragmented Nuclei (%): 22% and 20%
  Population Healthy Nuclei (%): 43% and 42%
  Population Hoechst High Intensity Objects (%): 1%
  Population Membrane Permeable-Phenotype (%): 9% and 4%
  Population Mitochondria Different-Phenotype (%): 16% and 12%
  Population Mitotic Cells (%): 22% and 20%
  Population Normal (%): 98%
  Population Pyknosed Nuclei (%): 33% and 37%
  Population Tubulin-Different-Phenotype (%): 67% and 54%
  Total Cell Count: 150 and 191
[3]
  Population Apoptotic (%): 62% and 70%
  Population Fragmented Nuclei (%): 18% and 20%
  Population Healthy Nuclei (%): 67% and 64%
  Population Hoechst High Intensity Objects (%): 0%
  Population Membrane Permeable-Phenotype (%): 5% and 2%
  Population Mitochondria Different-Phenotype (%): 2% and 8%
  Population Mitotic Cells (%): 37% and 29%
  Population Normal (%): 99%
  Population Pyknosed Nuclei (%): 13% and 15%
  Population Tubulin-Different-Phenotype (%): 22% and 24%
  Total Cell Count: 118 and 154
[4]
  Population Apoptotic (%): 95% and 93%
  Population Fragmented Nuclei (%): 25% and 22%
  Population Healthy Nuclei (%): 16%
  Population Hoechst High Intensity Objects (%): 0% and 1%
  Population Membrane Permeable-Phenotype (%): 7% and 8%
  Population Mitochondria Different-Phenotype (%): 21% and 33%
  Population Mitotic Cells (%): 4% and 6%
  Population Normal (%): 99% and 98%
  Population Pyknosed Nuclei (%): 58% and 61%
  Population Tubulin-Different-Phenotype (%): 46% and 79%
  Total Cell Count: 176 and 153
[5]
  Population Apoptotic (%): 69% and 79%
  Population Fragmented Nuclei (%): 13% and 14%
  Population Healthy Nuclei (%): 61% and 52%
  Population Hoechst High Intensity Objects (%): 0%
  Population Membrane Permeable-Phenotype (%): 18% and 15%
  Population Mitochondria Different-Phenotype (%): 4% and 0%
  Population Mitotic Cells (%): 30% and 20%
  Population Normal (%): 100% and 99%
  Population Pyknosed Nuclei (%): 24% and 32%
  Population Tubulin-Different-Phenotype (%): 32% and 20%
  Total Cell Count: 105 and 132
[6]
  Population Apoptotic (%): 97% and 95%
  Population Fragmented Nuclei (%): 15% and 19%
  Population Healthy Nuclei (%): 17%
  Population Hoechst High Intensity Objects (%): 2%
  Population Membrane Permeable-Phenotype (%): 14% and 20%
  Population Mitochondria Different-Phenotype (%): 28% and 40%
  Population Mitotic Cells (%): 2% and 4%
  Population Normal (%): 97%
  Population Pyknosed Nuclei (%): 67% and 62%
  Population Tubulin-Different-Phenotype (%): 61% and 64%
  Total Cell Count: 126 and 145

## COCCNC1CCC(Nc2cc(-c3csc(NCC4(C#N)CCOCC4)n3)c(Cl)cn2)CC1 (configuration not stated)
[1]
  Population Apoptotic (%): 50% and 31%
  Population Fragmented Nuclei (%): 7% and 12%
  Population Healthy Nuclei (%): 73% and 67%
  Population Hoechst High Intensity Objects (%): 0%
  Population Membrane Permeable-Phenotype (%): 2% and 7%
  Population Mitochondria Different-Phenotype (%): 1% and 2%
  Population Mitotic Cells (%): 50% and 68%
  Population Normal (%): 99%
  Population Pyknosed Nuclei (%): 19% and 20%
  Population Tubulin-Different-Phenotype (%): 13% and 12%
  Total Cell Count: 154 and 189
[2]
  Population Apoptotic (%): 48% and 47%
  Population Fragmented Nuclei (%): 10% and 15%
  Population Healthy Nuclei (%): 70% and 68%
  Population Hoechst High Intensity Objects (%): 0%
  Population Membrane Permeable-Phenotype (%): 12% and 13%
  Population Mitochondria Different-Phenotype (%): 5% and 10%
  Population Mitotic Cells (%): 51% and 52%
  Population Normal (%): 99% and 100%
  Population Pyknosed Nuclei (%): 18% and 16%
  Population Tubulin-Different-Phenotype (%): 79% and 67%
  Total Cell Count: 219 and 209
[3]
  Population Apoptotic (%): 55% and 74%
  Population Fragmented Nuclei (%): 10% and 4%
  Population Healthy Nuclei (%): 71% and 80%
  Population Hoechst High Intensity Objects (%): 0%
  Population Membrane Permeable-Phenotype (%): 4% and 6%
  Population Mitochondria Different-Phenotype (%): 3% and 0%
  Population Mitotic Cells (%): 44% and 25%
  Population Normal (%): 99% and 100%
  Population Pyknosed Nuclei (%): 17% and 15%
  Population Tubulin-Different-Phenotype (%): 20% and 19%
  Total Cell Count: 163 and 170
[4]
  Population Apoptotic (%): 53% and 65%
  Population Fragmented Nuclei (%): 14% and 13%
  Population Healthy Nuclei (%): 72% and 73%
  Population Hoechst High Intensity Objects (%): 1% and 0%
  Population Membrane Permeable-Phenotype (%): 11%
  Population Mitochondria Different-Phenotype (%): 18%
  Population Mitotic Cells (%): 46% and 34%
  Population Normal (%): 98% and 100%
  Population Pyknosed Nuclei (%): 12%
  Population Tubulin-Different-Phenotype (%): 87% and 70%
  Total Cell Count: 206 and 210
[5]
  Population Apoptotic (%): 59% and 68%
  Population Fragmented Nuclei (%): 9% and 11%
  Population Healthy Nuclei (%): 57% and 55%
  Population Hoechst High Intensity Objects (%): 0%
  Population Membrane Permeable-Phenotype (%): 14%
  Population Mitochondria Different-Phenotype (%): 3% and 1%
  Population Mitotic Cells (%): 40% and 31%
  Population Normal (%): 100%
  Population Pyknosed Nuclei (%): 33% and 32%
  Population Tubulin-Different-Phenotype (%): 30% and 22%
  Total Cell Count: 154 and 174
[6]
  Population Apoptotic (%): 54% and 76%
  Population Fragmented Nuclei (%): 15% and 13%
  Population Healthy Nuclei (%): 64% and 67%
  Population Hoechst High Intensity Objects (%): 0% and 1%
  Population Membrane Permeable-Phenotype (%): 12% and 10%
  Population Mitochondria Different-Phenotype (%): 18% and 16%
  Population Mitotic Cells (%): 45% and 23%
  Population Normal (%): 99%
  Population Pyknosed Nuclei (%): 20% and 19%
  Population Tubulin-Different-Phenotype (%): 81% and 71%
  Total Cell Count: 207 and 200
